Laboratory results as given in ChEMBL document CHEMBL3244325, “Diastereoisomeric N-tetrahydrofurfurylnoroxymorphones with opioid agonist--antagonist properties” (J Med Chem, 1977).

Key:
Mus musculus [1] = experiment: Ratio of LD50 in sc dosed mouse to ED50 in sc dosed mouse by writhing test
Mus musculus [2] = experiment: Ratio of morphine hydrochloride ED50 to compound ED50 for sc dosed mouse assessed as inhibition of phenylquinone-induced writhing; assay type: functional
Mus musculus [3] = experiment: Analgesic activity in sc dosed mouse by hot plate method; assay type: functional
[4] = Toxicity in sc dosed mouse; assay type: organism-based; conditions: in vivo
In short: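 Acute toxicity in mice, expressed as LD50 calculated by the Litchfield and Wilcoxon method.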

Mus musculus [5] = experiment: Analgesic activity in sc dosed mouse by tail clip method; assay type: functional
Mus musculus [6] = organism: Mus musculus; experiment: Inhibition of morphine-induced analgesia in mouse by tail clip method; assay type: functional
In short: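 Mice dosed subcutaneously; morphine antagonism measured as suppression of morphine analgesia by a tail-clip-based procedure. AD50 in mg/kg estimated by graphical evaluation of log dose-response curves.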

Mus musculus [7] = experiment: Analgesic activity in sc dosed mouse assessed as inhibition of phenylquinone-induced writhing; assay type: functional

Structure (SMILES)	Ratio LD50/ED50 (Mus musculus [1])	Ratio ED50 (Mus musculus [2])	ED50 (Mus musculus [3])	LD50 [4]	ED50 (Mus musculus [5])	AD50 (Mus musculus [6])	ED50 (Mus musculus [7])
Cl.O=C1CC[C@@]2(O)[C@H]3Cc4ccc(O)c5c4[C@@]2(CCN3C[C@H]2CCCO2)[C@H]1O5	47750	25	1.9 mg/kg	955 mg/kg	200 mg/kg	4 mg/kg	0.02 mg/kg
Cl.O=C1CC[C@@]2(O)[C@H]3Cc4ccc(O)c5c4[C@@]2(CCN3C[C@@H]2CCCO2)[C@H]1O5	–	–	–	810 mg/kg	–	5 mg/kg	–
CN1CC[C@]23c4c5ccc(O)c4O[C@H]2[C@@H](O)C=C[C@H]3[C@H]1C5.Cl [MORPHINE HYDROCHLORIDE]	–	–	1.2 mg/kg	–	11 mg/kg	–	0.5 mg/kg
C=CCN1CC[C@]23c4c5ccc(O)c4O[C@H]2[C@@H](O)C=C[C@H]3[C@H]1C5.Cl [NALORPHINE HYDROCHLORIDE]	–	–	–	560 mg/kg	–	1 mg/kg	0.5 mg/kg
C=CCN1CC[C@]23c4c5ccc(O)c4O[C@H]2C(=O)CC[C@@]3(O)[C@H]1C5.Cl [NALOXONE HYDROCHLORIDE]	–	–	–	286 mg/kg	–	0.03 mg/kg	–
CC(C)=CCN1CCC2(C)c3cc(O)ccc3CC1C2C.Cl (stereo not given) [PENTAZOCINE HYDROCHLORIDE]	–	–	–	220 mg/kg	–	8 mg/kg	1.4 mg/kg
